In the library only some 2.3% were active in any assay of this set; here they are far more common.
ABCG2 block = human ABCG2 inhibition, ABCB1 as counter-screen. IgMXP3 cells, JC-1 efflux, flow cytometry. inhibition, % at 6.6 µM. 190,000 tested, 0.1% active;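 active means inhibition above 80%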
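Test system: IgMXP3 cells (ABCG2) mixed with DDAO far-red-labelled CCRF-Adr cells (ABCB1). Reagent: JC-1 transporter substrate. Compound dosing: single test compound dose, 6.6 µM final. Times: 10 min compound exposure, 25 °C. Detection: flow cytometry of retained JC-1 fluorescence. Read-out basis: efflux inhibition in percent versus controls. Controls: nicardipine and DMSO wells.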
MEKK2mut PB1 HTS = signal of MEK5 binding to mutant human MEKK2 PB1 domain; bead flow cytometry, Alexa488-MEK5 binding to MEKK2 mutant; percent response, % at 10 µM; 290,000 tested, 0.35% active; AID 1530; in the data active means percent response above about 24%, passing the limit was not always enough
ABCB1 block = inhibitors of human ABCB1 transporter, ABCG2 counter-screen | CCRF-Adr cells, JC-1 efflux, flow cytometry | 190,000 tested, 0.067% active | inhibition, % at 6.6 µM; in the data active means inhibition above about 40%;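 further: higher value means more JC-1 retained so stronger ABCB1 efflux block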
MEKK3 PB1 HTS = modulators (inhibitors or enhancers) of MEK5 binding to human MEKK3 PB1 domain | 290,000 tested, 1.4% active | binding response (% of control), % at 10 µM | Q99759 | bead-based flow cytometry, Alexa488-MEK5 binding to MEKK3; actives lie on both sides; 0 = blocked by unlabeled MEK5, 100 = vehicle;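 active means binding response more than 3 SD above or below the average of its plate-row segment, actives on both sides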;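 further: Alexa488 bead fluorescence after subtracting the streptavidin-only scavenger bead signal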
Target sequence (Q99759 whole entry, looked up, the tested form may be a part): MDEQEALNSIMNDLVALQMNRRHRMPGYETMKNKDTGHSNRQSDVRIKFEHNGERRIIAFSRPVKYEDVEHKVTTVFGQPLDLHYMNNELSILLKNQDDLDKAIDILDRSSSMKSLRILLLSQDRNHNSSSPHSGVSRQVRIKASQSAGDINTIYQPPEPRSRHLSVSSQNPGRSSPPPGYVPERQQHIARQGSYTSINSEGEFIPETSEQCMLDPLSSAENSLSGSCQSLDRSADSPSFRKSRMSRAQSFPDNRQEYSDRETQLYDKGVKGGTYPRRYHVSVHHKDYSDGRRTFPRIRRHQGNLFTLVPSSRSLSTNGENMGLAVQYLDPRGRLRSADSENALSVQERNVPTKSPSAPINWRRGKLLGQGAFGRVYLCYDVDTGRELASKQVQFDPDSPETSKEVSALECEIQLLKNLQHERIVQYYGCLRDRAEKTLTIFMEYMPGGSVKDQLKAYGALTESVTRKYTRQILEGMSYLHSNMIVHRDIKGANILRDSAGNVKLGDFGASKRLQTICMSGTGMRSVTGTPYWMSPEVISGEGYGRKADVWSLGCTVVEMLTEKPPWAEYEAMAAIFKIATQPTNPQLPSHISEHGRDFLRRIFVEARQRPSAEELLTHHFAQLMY
MEKK2wt PB1 HTS = raises or lowers MEK5 binding to wildtype human MEKK2 PB1 domain | Q9Y2U5 | bead flow cytometry, Alexa488-MEK5 binding to MEKK2 WT; actives lie on both sides | binding response (% of control), % at 10 µM | 290,000 tested, 1.1% active | AID 1531; in the data active means binding response below about 67% or above about 130%
MEKK2wt confirm = raises or lowers MEK5 binding to wildtype human MEKK2, retest; shares compounds with MEKK3 PB1 HTS; bead flow cytometry, Alexa488-MEK5 binding to MEKK2 WT; actives lie on both sides; binding response (% of control), % at 10 µM; 5,900 tested, 2.4% active; in the data active means binding response below about 16% or above about 210%; inactive means in between
MEKK2mut-MEK5 = signal of MEK5 binding to mutant human MEKK2, retest | percent response, % at 10 µM | AID 1893 | shares compounds with MEKK3 PB1 HTS | 5,900 tested, 2% active | bead flow cytometry, Alexa488-MEK5 binding to MEKK2 mutant; in the data active means percent response mostly above about 71%, no sharp cut-off; inactive means mostly below about 38%;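 further: higher means compound restores mutant binding toward wildtype level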
MEKK3-MEK5 inh = confirmation of inhibitors of MEK5 binding to human MEKK3 | shares compounds with MEKK3 PB1 HTS | bead flow cytometry, Alexa488-MEK5 binding to MEKK3; active compounds read low | binding response (% of control), % at 10 µM | 5,900 tested, 1.8% active | AID 1894;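 active means binding response below 72% of control, or above a set upper limit, though filed actives all read lower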;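 further: lower values mean stronger disruption of MEK5 binding to MEKK3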
Of the large screens only hits and unclear results are named; the others gave an inactive call (follow-up assays come after a bar, where shown); [ ] = another dose, or the depositor's remark.

Cc1cc(NCCCN2CCOCC2)n2ncc(-c3ccccc3)c2n1	none
O=C(CCN1C(=O)[C@@H]2Cc3ccccc3CN2C1=O)Nc1cccc(F)c1	none (no result: ABCG2 block, ABCB1 block)
Nc1ccc(C23CC4CC(CC(CO)(C4)C2)C3)cc1	none
Cc1ccc(NC(=O)CC2SC(=NCC3CCCO3)NC2=O)cc1Cl (configuration not stated)	MEKK3 PB1 HTS 139.0 | MEKK2wt confirm inactive | MEKK2mut-MEK5 inactive | MEKK3-MEK5 inh inactive
CCOc1ccc(NC(=O)c2cc3cc4ccc(OC)cc4nc3o2)cc1	MEKK3 PB1 HTS 2.0[inhibitor], MEKK2wt PB1 HTS 1.0[inhibitor] | MEKK2wt confirm inactive | MEKK2mut-MEK5 inactive | MEKK3-MEK5 inh inactive
O=S(=O)(c1ccc(Br)cc1)N1CCC2(CC1)OCCO2	none (no result: ABCG2 block, ABCB1 block)
COCCOC(=O)c1c(C)oc2ccc(NS(=O)(=O)c3ccc(C)cc3)cc12	MEKK3 PB1 HTS 135.0 (no result: ABCG2 block, ABCB1 block) | MEKK2wt confirm inactive | MEKK2mut-MEK5 inactive | MEKK3-MEK5 inh inactive
COc1ccc(C2C(C#N)=C(N)Oc3cc(O)ccc32)cc1Cl (configuration not stated)	none (no result: ABCG2 block, ABCB1 block)
CN(C)CCCNc1cc(-c2ccccc2)nc2cc(-c3cccc(F)c3)nn12	MEKK2mut PB1 HTS 40.0, MEKK2wt PB1 HTS 192.0 (no result: ABCG2 block, ABCB1 block) | MEKK2wt confirm inactive | MEKK2mut-MEK5 inactive | MEKK3-MEK5 inh inactive
CCN1CCN(c2cc(C)c3cc(NC(=S)NCCCN4CCc5ccccc5C4)ccc3n2)CC1	MEKK2wt PB1 HTS 177.0 | MEKK2wt confirm inactive | MEKK2mut-MEK5 inactive | MEKK3-MEK5 inh inactive
Cc1ccc(C(=O)N/C(=C\c2ccccc2)C(=O)OCc2ccccc2)cc1	none
CCCn1c(SC(C)C(=O)NCC2CCCO2)nc2sc(CC)cc2c1=O (configuration not stated)	none (no result: ABCG2 block, ABCB1 block)
CCOC(=O)c1c(NC(=O)CCS(=O)(=O)c2ccccc2)sc2c1CC(C)(C)NC2(C)C	none (no result: ABCG2 block, ABCB1 block)
CCOc1ccc(NC(=O)c2cc3cc4ccc(C)cc4nc3o2)cc1	none
COc1nc(Oc2ccc(=O)[nH]n2)nc(N2CCOCC2)n1	none
O=C(c1ccc(S(=O)(=O)N2CCCC2)cc1)N1CCCc2ccccc21	MEKK2mut PB1 HTS 27 | MEKK2wt confirm inactive | MEKK2mut-MEK5 inactive | MEKK3-MEK5 inh inactive
CCC(C)N1C(=O)/C(=C/c2c(NCCCOC(C)C)nc3c(C)cccn3c2=O)SC1=S (configuration not stated)	MEKK2mut PB1 HTS 123, MEKK3 PB1 HTS 32[inhibitor] (no result: MEKK2wt PB1 HTS) | MEKK2wt confirm inactive | MEKK2mut-MEK5 inactive | MEKK3-MEK5 inh inactive
CCN(CC)CCNC(=O)c1cc(-c2cccnc2)nc2ccc(S(=O)(=O)N3CCC(C)CC3)cc12	none (no result: ABCG2 block, ABCB1 block)
CCCN1CCN(CCCNC(=S)Nc2ccc3nc(N4CCN(CC)CC4)cc(C)c3c2)CC1	none
Nc1nnn(CC(=O)N/N=C/c2ccncc2)n1	MEKK3 PB1 HTS 130 (no result: ABCG2 block, ABCB1 block) | MEKK2wt confirm inactive | MEKK2mut-MEK5 inactive | MEKK3-MEK5 inh inactive
Cc1c(N2C(=O)C(=O)/C(=C(/O)c3ccc(Cl)cc3)C2c2ccccc2)c(=O)n(-c2ccccc2)n1C (configuration not stated)	MEKK3 PB1 HTS 135.0 | MEKK2wt confirm inactive | MEKK2mut-MEK5 inactive | MEKK3-MEK5 inh inactive
NS(=O)(=O)c1ccc(CCNS(=O)(=O)c2ccc3c(c2)NC(=O)CO3)cc1	none (no result: ABCG2 block, ABCB1 block)
CC1CCN(S(=O)(=O)c2ccc3c(c2)N(CC(=O)NCCCN2C(C)CCCC2C)C(=O)CO3)CC1 (configuration not stated)	none (no result: ABCG2 block, ABCB1 block)
COc1ccccc1N(CC(=O)Nc1ccc2c(c1)OCCO2)S(=O)(=O)c1ccc(C)cc1	none (no result: ABCG2 block, ABCB1 block)
C#CCOCCOCCOCCNc1nc(N2CCN(C(=O)[C@H]([C@@H](C)CC)n3cc([C@@H](N)CO)nn3)CC2)nc(N2CCN(C(=O)[C@H]([C@@H](C)CC)n3cc([C@@H](N)CC(C)C)nn3)CC2)n1	MEKK2wt PB1 HTS 139 | MEKK2wt confirm inactive | MEKK2mut-MEK5 inactive | MEKK3-MEK5 inh inactive
CC(C)N=c1cc2n(-c3ccc(Cl)cc3)c3ccccc3nc-2cc1Nc1ccc(Cl)cc1	MEKK3 PB1 HTS 70.0[inhibitor] (no result: ABCG2 block, ABCB1 block) | MEKK2wt confirm inactive | MEKK2mut-MEK5 inactive | MEKK3-MEK5 inh 53.0
Cc1cc2nnc(SCCCCN3C(=O)c4ccccc4C3=O)n2c2ccccc12	none
CN1CCN(S(=O)(=O)c2ccc3c(c2)NC(=O)C2CCCN32)CC1 (configuration not stated)	none
CN(Cc1ccccc1)CC(O)COc1ccc(CNCCCOc2cccnc2)cc1 (configuration not stated)	MEKK2wt PB1 HTS 139.0 | MEKK2wt confirm inactive | MEKK2mut-MEK5 inactive | MEKK3-MEK5 inh inactive
O=C(Nc1cccc(S(=O)(=O)Nc2ccccc2Cl)c1)c1ccc(Cl)nc1	none
C#CCOCCOCCOCCNc1nc(N2CCN(C(=O)C(Cc3ccc(O)cc3)n3cc(C(N)C(C)CC)nn3)CC2)nc(N2CCN(C(=O)C(Cc3ccc(O)cc3)n3cc(C(N)C(C)CC)nn3)CC2)n1 (configuration not stated)	MEKK2wt PB1 HTS 145.0 | MEKK2wt confirm inactive | MEKK2mut-MEK5 inactive | MEKK3-MEK5 inh inactive
O=C(c1ccco1)N1CCN(C(=O)N2c3ccccc3Sc3ccccc32)CC1	MEKK3 PB1 HTS 78.0[inhibitor] | MEKK2wt confirm inactive | MEKK2mut-MEK5 inactive | MEKK3-MEK5 inh inactive

Assay outcomes: PubChem, NMMLSC
